Results on eight molecules are retold here after ChEMBL document CHEMBL1137524, “Synthesis and antibacterial activity of pyranmycin derivatives with N-1 and O-6 modifications” (2007).

The structures appear in SMILES notation. In brackets after ≈: the same amount, converted by molar mass.

Format in all cases: functional
Experiment [1] deals with Pseudomonas aeruginosa. Description: Antibacterial activity against Pseudomonas aeruginosa ATCC 27853 after 12 to 18 hrs. The procedure, abridged:
(§1)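 Broth microdilution in Trypticase Soy broth. Bacteria grown at 35 °C for 1–2 h, adjusted with broth to A625 0.08–0.1, then diluted 100 µL into 10 mL broth. 50 µL inoculum was combined with 50 µL of 2-fold serial compound dilutions and incubated at 35 °C for 12–18 h. MIC taken as the lowest concentration inhibiting growth.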

In experiment [2] the test system is Escherichia coli. Kind of experiment: Antibacterial activity against aminoglycoside-resistant Escherichia coli TG1 pSF815 after 12 to 18 hrs. The procedure, abridged:
(§2)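 Broth microdilution MIC. Bacteria grown in Trypticase Soy broth at 35 °C for 1–2 h, adjusted with broth to A625 0.08–0.1, then 100 µL diluted into 10 mL broth. Wells received diluted inoculum plus 2-fold serial dilutions of compound. Incubated 35 °C for 12–18 h. MIC taken as lowest concentration inhibiting growth, in µg/mL.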

In experiment [3] the test system is Klebsiella pneumoniae. Description: Antibacterial activity against Klebsiella pneumoniae ATCC 700603 after 12 to 18 hrs. In a few lines:
as §1

Experiment [4] has as its system Klebsiella pneumoniae. Description: Antibacterial activity against Klebsiella pneumoniae ATCC 13883 after 12 to 18 hrs. The procedure, abridged: as §1
Experiment [5] deals with Escherichia coli. Kind of experiment: Antibacterial activity against aminoglycoside-susceptible Escherichia coli TG1 after 12 to 18 hrs. The procedure, abridged:
as §2

For experiment [6], the system named is Escherichia coli. Description: Antibacterial activity against aminoglycoside-resistant Escherichia coli TG1 pTZ19U-3 after 12 to 18 hrs. The procedure, abridged:
as §2

The subject of experiment [7] is Staphylococcus aureus. Kind of experiment: Antibacterial activity against methicillin-resistant Staphylococcus aureus ATCC 33591 after 12 to 18 hrs. In a few lines:
as §2

The test system of experiment [8] is Escherichia coli. Kind of experiment: Antibacterial activity against Escherichia coli ATCC 25922 after 12 to 18 hrs. In a few lines:
as §2

The MIC is the lowest concentration found to suppress growth. High values mean a need for much substance, low ones inhibition by little substance. As for `NCC[C@H](O)C(=O)N[C@@H]1C[C@H](N)[C@@H](O[C@H]2O[C@H](CN)[C@@H](O)[C@H](O)[C@H]2N)[C@H](O[C@@H]2O[C@H](CO)[C@H](O)[C@H]2O)[C@H]1O` [BUTIROSIN A], the minimum inhibitory concentration (MIC) is 1 µg/mL (≈ 1.8 µM) in experiment [1]; 0.5 µg/mL (≈ 0.9 µM) in experiment [2]; 1 µg/mL (≈ 1.8 µM) in experiment [3]; 1 µg/mL (≈ 1.8 µM) in experiment [4]; 1 µg/mL (≈ 1.8 µM) in experiment [5]; 0.5 µg/mL (≈ 0.9 µM) in experiment [6]. The minimum inhibitory concentration (MIC) in experiment [7] is ≥ 32 µg/mL; in experiment [8], 4 µg/mL (≈ 7.2 µM).

For `C[C@H]1O[C@@H](O[C@@H]2[C@@H](OCCN)[C@H](NC(=O)[C@@H](O)CCN)C[C@H](N)[C@H]2O[C@H]2O[C@H](CN)[C@@H](O)[C@H](O)[C@H]2N)[C@H](O)[C@@H](O)[C@@H]1N`, the minimum inhibitory concentration (MIC) in experiment [1] came out at 0.5 µg/mL (≈ 0.817 µM); in experiment [2], 2 µg/mL (≈ 3.27 µM); in experiment [3], 2 µg/mL (≈ 3.27 µM); in experiment [4] it was 4 µg/mL (≈ 6.54 µM); in experiment [5], 8 µg/mL (≈ 13.1 µM); in experiment [6], 1 µg/mL (≈ 1.63 µM). Moreover, the minimal inhibitory concentration (MIC) was ≥ 32 µg/mL in experiment [7] and 8 µg/mL (≈ 13.1 µM) in experiment [8].

Turning to `C[C@H]1O[C@@H](O[C@@H]2[C@@H](O)[C@H](NC(=O)[C@@H](O)CCN)C[C@H](N)[C@H]2O[C@H]2O[C@H](CN)[C@@H](O)[C@H](O)[C@H]2N)[C@H](O)[C@@H](O)[C@@H]1N`, the MIC in experiment [1] was 2 µg/mL (≈ 3.52 µM); in experiment [2], 2 µg/mL (≈ 3.52 µM); in experiment [3], 1 µg/mL (≈ 1.76 µM); in experiment [4], 1 µg/mL (≈ 1.76 µM); in experiment [5] it was 4 µg/mL (≈ 7.03 µM); in experiment [6], 4 µg/mL (≈ 7.03 µM). Besides, the MIC was ≥ 32 µg/mL in experiment [7] and 8 µg/mL (≈ 14.1 µM) in experiment [8].

As for `CCCO[C@@H]1[C@@H](O[C@@H]2O[C@H](C)[C@@H](N)[C@H](O)[C@H]2O)[C@H](O[C@H]2O[C@H](CN)[C@@H](O)[C@H](O)[C@H]2N)[C@@H](N)C[C@H]1NC(=O)[C@@H](O)CCN`, the minimal inhibitory concentration (MIC) in experiment [2] was ≥ 32 µg/mL; in experiment [5], 8 µg/mL (≈ 13.1 µM); in experiment [6], ≥ 32 µg/mL; in experiment [8], ≥ 32 µg/mL.

For the molecule `NC[C@@H]1O[C@H](O[C@H]2[C@@H](O)[C@H](O[C@@H]3[C@@H](O)[C@H](N)C[C@H](N)[C@H]3O[C@H]3O[C@H](CN)[C@@H](O)[C@H](O)[C@H]3N)O[C@@H]2CO)[C@H](N)[C@@H](O)[C@@H]1O` [FRAMYCETIN], the MIC in experiment [1] is 0.5 µg/mL (≈ 0.813 µM); in experiment [2] it was 4 µg/mL (≈ 6.51 µM); in experiment [3] it was 16 µg/mL (≈ 26 µM); in experiment [4], 8 µg/mL (≈ 13 µM); in experiment [5], 4 µg/mL (≈ 6.51 µM); in experiment [6] it was ≥ 32 µg/mL. Further, the minimal inhibitory concentration (MIC) was ≥ 32 µg/mL in experiment [7] and 4 µg/mL (≈ 6.51 µM) in experiment [8].

As for `C[C@H]1O[C@@H](O[C@@H]2[C@@H](O)[C@H](N)C[C@H](N)[C@H]2O[C@H]2O[C@H](CN)[C@@H](O)[C@H](O)[C@H]2N)[C@H](O)[C@@H](O)[C@@H]1N`, the MIC is 4 µg/mL (≈ 8.56 µM) in experiment [1]; 8 µg/mL (≈ 17.1 µM) in experiment [2]; 16 µg/mL (≈ 34.2 µM) in experiment [3]; 4 µg/mL (≈ 8.56 µM) in experiment [4]; 8 µg/mL (≈ 17.1 µM) in experiment [5]; ≥ 32 µg/mL in experiment [6]. In addition, the MIC in experiment [7] is ≥ 32 µg/mL; in experiment [8] it was 8 µg/mL (≈ 17.1 µM).

On to `C[C@H]1O[C@@H](O[C@@H]2[C@@H](OCCO)[C@H](NC(=O)[C@@H](O)CCN)C[C@H](N)[C@H]2O[C@H]2O[C@H](CN)[C@@H](O)[C@H](O)[C@H]2N)[C@H](O)[C@@H](O)[C@@H]1N`, for which the minimum inhibitory concentration (MIC) amounted to 8 µg/mL (≈ 13.1 µM) in experiment [2], 2 µg/mL (≈ 3.26 µM) in experiment [5], 16 µg/mL (≈ 26.1 µM) in experiment [6] and 16 µg/mL (≈ 26.1 µM) in experiment [8].

Consider `NC[C@H]1O[C@H](O[C@H]2[C@H](O[C@@H]3O[C@H](CO)[C@@H](O)[C@H]3O)[C@@H](O)[C@H](N)C[C@@H]2N)[C@H](N)[C@@H](O)[C@@H]1O` [RIBOSTAMYCIN], for which the minimal inhibitory concentration (MIC) in experiment [2] is 4 µg/mL (≈ 8.8 µM); in experiment [5], 4 µg/mL (≈ 8.8 µM); in experiment [6] it was ≥ 32 µg/mL; in experiment [8], 8 µg/mL (≈ 17.6 µM).
